Laboratory results taken from ChEMBL document CHEMBL4270571, “6-Biphenylmethyl-3-hydroxypyrimidine-2,4-diones potently and selectively inhibited HIV reverse transcriptase-associated RNase H” (Eur J Med Chem, 2018).

Key:
[1] = target: Human immunodeficiency virus type 1 reverse transcriptase (Human immunodeficiency virus 1, UniProt Q72547); experiment: Inhibition of recombinant HIV1 reverse transcriptase RNase H expressed in Escherichia coli JM109 using RNA/DNA duplex substrate HTS1 as substrate
Gag-Pol polyprotein = Gag-Pol polyprotein (Human immunodeficiency virus type 1 group M subtype B (isolate HXB2)(HIV-1), UniProt P04585); experiment: Inhibition of recombinant HIV1 reverse transcriptase polymerase expressed in Escherichia coli JM109 assessed as decrease in extension of 18 nucleotide DNA primer annealed to 100 nucleotide DNA template measured after 30 mins; set-up: species or system Human immunodeficiency virus 1
Outline: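 18-nt DNA primer annealed to 100-nt DNA template (40 nM) was extended by 20 nM RT with dNTPs in 50 mM Tris pH 7.8, 50 mM NaCl, 1% DMSO, with increasing compound concentrations. Reactions were started with 6 mM MgCl₂, run 30 min at 37 °C, and stopped with EDTA. dsDNA formed was quantified by fluorescent dye (ex/em 504/531 nm), and dose-response data were fitted to a logistic curve.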

[2] = target: Human immunodeficiency virus type 1 integrase (Human immunodeficiency virus 1, UniProt Q7ZJM1); experiment: Inhibition of HIV integrase strand transfer activity expressed in Escherichia coli BL21 (DE3) using 5' biotin ATGTGGAAAATCTCTAGCA primer annealed with ACTGCTAGAGATTTTCCACAT 3' Cy5 template preincubated for 10 mins followed by primer/template addition measured after 30 mins by fluorescence assay
Outline: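 Purified HIV integrase in 10 mM HEPES pH 7.5, 10% glycerol, 10 mM MnCl₂, 1 mM DTT, with compounds in duplicate at 0.13–100 (final), 10 min at 25 °C. 500 nM biotin/Cy5 oligo duplex added, 30 min at 37 °C, EDTA quench. Products captured on streptavidin beads, washed, NaOH-denatured, formamide-eluted, read at 635/675.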

[3] = Cytotoxicity against human P4R5 cells assessed as reduction in cell viability after 72 hrs by XTT assay; type: cell-based
Outline: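 P4R5 cells seeded at 4 × 10³ per well in DMEM/10% FBS with puromycin ([…]). Cells treated with 1% DMSO or varying compound concentrations for 72 h, then viability read by XTT kit. CC50 = concentration giving 50% cell death, mean from at least two independent experiments.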

[4] = tested on: Human immunodeficiency virus 1; experiment: Antiviral activity against HIV1 infected in human P4R5 cells assessed as reduction in viral infection preincubated with cells for 24 hrs followed by viral infection measured after 48 hrs by fluorescence based MAGI assay; type: functional, organism-based
Outline: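 P4R5 indicator cells were seeded at 4 × 10³ per well in DMEM/10% FBS with puromycin. They were pretreated for 24 h with 1% DMSO or a range of compound concentrations, then infected with HIV-1 at an MOI of 1.25 for another 48 h. Cells were lysed and β-galactosidase was read by fluorescence with MUG substrate. EC50 is given as mean ± SD of at least two independent experiments.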

[5] = Selectivity ratio of CC50 for human P4R5 cells to EC50 for HIV1 infected in human P4R5 cells; type: toxicity, cell-based
Outline: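 P4R5 indicator cells, 4 × 10³ per well in DMEM/10% FBS with puromycin. […] Cytotoxicity arm: uninfected cells, compound for 72 h, XTT read-out; CC50 is 50% cell death. Each value is mean ± SD of ≥2 independent experiments.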

Sequence of Human immunodeficiency virus type 1 integrase (Q7ZJM1 whole entry): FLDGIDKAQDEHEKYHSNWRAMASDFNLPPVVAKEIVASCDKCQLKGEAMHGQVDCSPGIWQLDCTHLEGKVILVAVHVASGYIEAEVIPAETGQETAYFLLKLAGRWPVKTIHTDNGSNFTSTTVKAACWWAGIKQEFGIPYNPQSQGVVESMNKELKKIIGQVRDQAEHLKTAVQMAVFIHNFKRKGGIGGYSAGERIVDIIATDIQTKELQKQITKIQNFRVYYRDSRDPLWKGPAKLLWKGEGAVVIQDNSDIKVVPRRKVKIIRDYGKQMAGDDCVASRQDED

Compound	IC50 [1]	IC50 (Gag-Pol polyprotein)	IC50 [2]	CC50 [3]	EC50 [4]	Ratio CC50/EC50 [5]
CC(C)c1c(Cc2ccc(F)cc2)n(COCc2ccc(F)cc2)c(=O)n(O)c1=O	6.2 µM	–	–	–	–	–
CC(C)c1c(Cc2ccccc2)n(COCc2ccccc2)c(=O)n(O)c1=O	2.5 µM	–	–	–	–	–
CC(C)c1c(Cc2ccccc2)n(COCc2ccc(F)cc2)c(=O)n(O)c1=O	2.1 µM	–	–	–	–	–
CCOCn1c(Cc2ccccc2)c(C(C)C)c(=O)n(O)c1=O	6.8 µM	–	–	–	–	–
CCOCn1c(Cc2ccc(F)cc2)c(C(C)C)c(=O)n(O)c1=O	> 25 µM	–	–	–	–	–
CC(C)c1c(Cc2ccccc2)n(COCc2ccc(F)cc2F)c(=O)n(O)c1=O	1.8 µM	–	–	–	–	–
CC(C)c1c(Cc2ccccc2)n(COCc2cccc(Cl)c2F)c(=O)n(O)c1=O	0.9 µM	–	–	–	–	–
CC(C)c1c(Cc2ccccc2)n(COCc2ccc(F)cc2)c(=O)n(C)c1=O	7 µM	–	–	–	–	–
COn1c(=O)c(C(C)C)c(Cc2ccccc2)n(COCc2ccc(F)cc2)c1=O	11 µM	–	–	–	–	–
CC(C)c1c(Cc2ccccc2)n(COCCc2ccc(F)cc2)c(=O)n(O)c1=O	2.8 µM	–	–	–	–	–
CC(C)c1c(Cc2ccccc2)n(COCCCCc2ccc(F)cc2)c(=O)n(O)c1=O	1.8 µM	–	–	–	–	–
CC(C)c1c(Cc2ccccc2)n(CCc2ccc(F)cc2)c(=O)n(O)c1=O	6.6 µM	–	–	–	–	–
CC(C)c1c(Cc2ccccc2)n(CCCc2ccc(F)cc2)c(=O)n(O)c1=O	3.8 µM	–	–	–	–	–
CC(C)c1c(Cc2ccccc2)n(CCCCc2ccc(F)cc2)c(=O)n(O)c1=O	0.9 µM	–	–	–	–	–
CCc1c(Cc2ccccc2)c(=O)n(O)c(=O)n1COCc1ccc(F)cc1	15 µM	–	–	–	–	–
CC(C)c1c(Cc2ccc(F)cc2)n(Cc2ccccc2)c(=O)n(O)c1=O	10 µM	–	–	–	–	–
CC(C)c1c(Cc2ccc(F)cc2)n(Cc2ccc(F)cc2)c(=O)n(O)c1=O	13 µM	–	–	–	–	–
CC(C)c1c(Cc2ccccc2)n(Cc2ccccc2)c(=O)n(O)c1=O	15 µM	–	–	–	–	–
Cc1cc(-c2ccc(Cc3cc(=O)n(O)c(=O)[nH]3)cc2)ccc1F	0.011 µM	> 10 µM	> 100 µM	> 100 µM	> 20 µM	–
O=c1cc(Cc2ccc(Br)cc2)[nH]c(=O)n1O	0.011 µM	> 10 µM	> 100 µM	64 µM	> 20 µM	–
CCOCn1c(Cc2ccc(-c3ccccc3)cc2)cc(=O)n(O)c1=O	> 5 µM	–	–	> 100 µM	> 20 µM	–
O=c1cc(Cc2ccc(-c3ccc(C(F)(F)F)cc3C(F)(F)F)cc2)[nH]c(=O)n1O	0.085 µM	> 10 µM	> 100 µM	> 100 µM	> 20 µM	–
O=c1cc(Cc2cccc(-c3cccc(Cl)c3)c2)[nH]c(=O)n1O	0.02 µM	10 µM	> 100 µM	62 µM	11 µM	4 to 6

Compound	IC50 [1]	IC50 (Gag-Pol polyprotein)	IC50 [2]	CC50 [3]	EC50 [4]	Ratio CC50/EC50 [5]
O=c1cc(Cc2ccc(-c3ccc(Cl)c(F)c3)cc2)[nH]c(=O)n1O	0.0094 µM	> 10 µM	> 100 µM	59 µM	15 µM	–
O=c1cc(Cc2ccc(-c3ccc(C(F)(F)F)cc3)cc2)[nH]c(=O)n1O	0.047 µM	> 10 µM	> 100 µM	> 100 µM	16 µM	–
O=c1cc(Cc2cccc(-c3cccc(C(F)(F)F)c3)c2)[nH]c(=O)n1O	0.037 µM	> 10 µM	> 100 µM	> 100 µM	> 20 µM	–
O=c1cc(Nc2ccc(-c3ccccc3)cc2)[nH]c(=O)n1O	–	2 µM	–	–	–	–
CCOCn1c(Cc2ccc(-c3cc(OC)cc(OC)c3)cc2)c(C)c(=O)n(O)c1=O	6.7 µM	–	–	–	–	–
O=c1cc(Cc2ccc(-c3ccccc3)cc2)[nH]c(=O)n1O	0.016 µM	> 10 µM	> 100 µM	11 µM	10 µM	–
O=c1cc(Cc2ccc(-c3cccc(F)c3)cc2)[nH]c(=O)n1O	0.028 µM	> 10 µM	> 100 µM	24 µM	12 µM	–
COc1ccc(-c2cccc(Cc3cc(=O)n(O)c(=O)[nH]3)c2)cc1F	0.0077 µM	> 10 µM	> 100 µM	20 µM	12 µM	–
O=c1cc(Cc2ccc(-c3ccc(F)cc3F)cc2)[nH]c(=O)n1O	0.015 µM	> 10 µM	> 100 µM	11 µM	5.6 µM	–
CCOCn1c(Cc2ccc(-c3ccc(C(F)(F)F)cc3)cc2)cc(=O)n(O)c1=O	2.1 µM	–	–	–	–	–
O=c1cc(Cc2cccc(Br)c2)[nH]c(=O)n1O	0.013 µM	> 10 µM	> 100 µM	63 µM	> 20 µM	–
O=c1cc(Cc2ccc(-c3cccc(Cl)c3)cc2)[nH]c(=O)n1O	0.016 µM	> 10 µM	> 100 µM	> 100 µM	> 20 µM	–
O=c1cc(Cc2cccc(-c3cc(Cl)cc(C(F)(F)F)c3)c2)[nH]c(=O)n1O	0.038 µM	> 10 µM	> 100 µM	> 100 µM	20 µM	–
CCc1c(-c2ccc(F)cc2)n(COCc2ccc(F)cc2)c(=O)n(O)c1=O	17 µM	–	–	–	–	–
CCOCn1c(Cc2ccc(-c3ccc(C#N)cc3)cc2)c(C)c(=O)n(O)c1=O	5.2 µM	–	–	–	–	–
O=c1cc(Cc2ccc(-c3cccc(C(F)(F)F)c3)cc2)[nH]c(=O)n1O	0.025 µM	> 10 µM	> 100 µM	> 100 µM	> 20 µM	–
O=c1cc(Cc2ccc(-c3cc(Cl)cc(C(F)(F)F)c3)cc2)[nH]c(=O)n1O	0.015 µM	> 10 µM	> 100 µM	> 100 µM	> 20 µM	–
Cc1cc(-c2cccc(Cc3cc(=O)n(O)c(=O)[nH]3)c2)ccc1F	0.0088 µM	> 10 µM	> 100 µM	37 µM	12 µM	–
O=c1cc(Cc2cccc(-c3ccccc3)c2)[nH]c(=O)n1O	0.016 µM	> 10 µM	> 100 µM	16 µM	9.6 µM	–
CCOCn1c(Cc2ccc(-c3ccccc3)cc2)c(C)c(=O)n(O)c1=O	6.2 µM	–	–	–	–	–
CCOCn1c(Cc2ccc(-c3ccc(Cl)c(F)c3)cc2)cc(=O)n(O)c1=O	0.43 µM	–	–	–	–	–
O=c1cc(Cc2ccc(-c3ccc(Cl)cc3Cl)cc2)[nH]c(=O)n1O	0.0092 µM	> 10 µM	> 100 µM	> 100 µM	13 µM	–
O=c1cc(Cc2cccc(-c3cccc(F)c3)c2)[nH]c(=O)n1O	0.018 µM	> 10 µM	> 100 µM	14 µM	9.9 µM	–
